Assay results from ChEMBL document CHEMBL4480400, “Development of an N-Acyl Amino Acid That Selectively Inhibits the Glycine Transporter 2 To Produce Analgesia in a Rat Model of Chronic Pain” (J Med Chem, 2019).
Calls of active or inactive are those of the source.

Legend:
[1] = biological target: T1, Sodium- and chloride-dependent glycine transporter 2 (Homo sapiens) (UniProt Q9Y345); assay: Inhibition of recombinant human GlyT2a expressed in Xenopus laevis oocytes assessed as reduction in channel current by two-electrode voltage clamp electrophysiology relative to control; assay type: cell-based
T1 sequence (whole entry): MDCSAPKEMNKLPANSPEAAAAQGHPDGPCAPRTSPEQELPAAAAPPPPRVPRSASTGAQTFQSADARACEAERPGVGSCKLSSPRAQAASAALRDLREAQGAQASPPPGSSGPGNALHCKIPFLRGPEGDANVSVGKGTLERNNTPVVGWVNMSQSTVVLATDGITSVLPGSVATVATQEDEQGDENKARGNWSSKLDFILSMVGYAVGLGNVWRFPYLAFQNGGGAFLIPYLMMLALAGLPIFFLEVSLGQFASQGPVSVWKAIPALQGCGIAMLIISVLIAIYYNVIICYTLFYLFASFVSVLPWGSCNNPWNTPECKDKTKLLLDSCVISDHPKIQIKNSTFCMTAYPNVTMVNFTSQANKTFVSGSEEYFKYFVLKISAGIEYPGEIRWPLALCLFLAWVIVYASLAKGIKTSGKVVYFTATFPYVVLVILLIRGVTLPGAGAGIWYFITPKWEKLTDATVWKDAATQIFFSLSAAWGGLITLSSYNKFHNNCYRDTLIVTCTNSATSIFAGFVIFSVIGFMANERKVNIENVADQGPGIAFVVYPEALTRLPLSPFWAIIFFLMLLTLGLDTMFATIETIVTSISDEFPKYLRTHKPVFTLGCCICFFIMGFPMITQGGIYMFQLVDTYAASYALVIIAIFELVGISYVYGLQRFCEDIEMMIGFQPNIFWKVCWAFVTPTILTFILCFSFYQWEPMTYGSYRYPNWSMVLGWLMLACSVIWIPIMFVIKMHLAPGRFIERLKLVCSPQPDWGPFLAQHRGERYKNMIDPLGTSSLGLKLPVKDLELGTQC

[2] = test system: Rattus norvegicus; assay: Analgesic activity in Sprague-Dawley rat model of neuropathic pain assessed as reduction in allodynia at 30 mg/kg, ip administered as single dose measured after 90 mins post injection; assay type: functional, organism-based
Summary of the method: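 Male Sprague-Dawley rats were tested 14 days after nerve-constriction surgery. Mechanical paw withdrawal threshold was measured with von Frey filaments (0.4–15.1 g) by the up-down method, bounded at 0.2 and 15 g. Rats got a single ip injection with vehicle of 1% DMSO, 10% Solutol HS15 in 0.9% saline. Testing ran at 15–360 min post-injection with Bonferroni comparisons against vehicle.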

[3] = Toxicity in Sprague-Dawley rat model of neuropathic pain assessed as induction of abdominal pain rat 30 mg/kg, ip administered as single dose measured up to 60 mins post injection; assay type: organism-based; conditions: in vivo, 1 h
Summary of the method: (§1)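 Male Sprague-Dawley rats underwent chronic nerve constriction surgery, and neuropathic pain developed over 14 days. Rats were housed in groups of 4 and acclimatised to test chambers. Single ip injection of drug or vehicle (1% DMSO, 10% Solutol HS15 in 0.9% saline). Adverse behaviours were scored over the post-injection period alongside von Frey testing, with vehicle as comparison.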

[4] = Toxicity in Sprague-Dawley rat model of neuropathic pain assessed as induction of writhing behaviour rat 30 mg/kg, ip administered as single dose measured up to 60 mins post injection; assay type: organism-based; conditions: in vivo, 1 h; summary of the method: as §1
[5] = Toxicity in Sprague-Dawley rat model of neuropathic pain assessed as induction of recumbent behaviour rat 30 mg/kg, ip administered as single dose measured up to 60 mins post injection; assay type: organism-based; conditions: in vivo, 1 h; summary of the method: as §1
[6] = biological target: T1, Sodium- and chloride-dependent glycine transporter 2 (Homo sapiens); assay: Slow reversible inhibition of recombinant human GlyT2a expressed in Xenopus laevis oocytes assessed as recovery of transport current at IC50 followed by compound wash out followed by glycine re-application at 5 mins intervals throughout wash time course and measured after 30 mins by two-electrode voltage clamp electrophysiology; assay type: cell-based; set-up: scale not given: the % may be the effect or the level left
[7] = Drug degradation in human liver microsomes at 1 uM measured over 60 mins by LC-MS/MS analysis; assay type: ADME, Microsome; conditions: read-out: Drug degradation
Summary of the method: (§2)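 Human or rat liver microsomes (0.4 mg/mL protein final) in 0.1 M phosphate buffer pH 7.4 with 1 μM compound at 37°C. Reaction started with an NADPH-regenerating system plus MgCl2. Samples were quenched with ice-cold acetonitrile at time points over 60 min. Remaining parent was measured by LC-MS, and the first-order depletion rate constant came from an exponential decay fit.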

[8] = Degradation half life in rat liver microsomes at 1 uM by LC-MS/MS analysis; assay type: ADME, Microsome; summary of the method: as §2
[9] = Degradation half life in rat plasma at 1000 ng/ml by LC-MS/MS analysis; assay type: ADME, cell-free
Summary of the method: (§3)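 Pooled human plasma (3 donors) or pooled male Sprague-Dawley rat plasma, thawed at 37°C. Spiked to a nominal 1000 ng/mL final (0.2% DMSO, 0.4% acetonitrile final) and incubated at 37°C. Aliquots were snap-frozen at time points over 4 h (n=3 per time point). Quantified by LC-MS against a same-species blank-plasma calibration with a leucine enkephalin internal standard.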

[10] = Drug degradation in human plasma at 1000 ng/ml measured over 240 mins by LC-MS/MS analysis; assay type: ADME, cell-free; conditions: read-out: Drug degradation; summary of the method: as §3
[11] = biological target: T1, Sodium- and chloride-dependent glycine transporter 2 (Homo sapiens); assay: Inhibition of recombinant human GlyT2a expressed in Xenopus laevis oocytes assessed as reduction in channel current at 30 nM by two-electrode voltage clamp electrophysiology; assay type: cell-based
Summary of the method: (§4)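 GlyT2-expressing oocytes under two-electrode voltage clamp at -60 mV. Glycine concentration responses were run first without inhibitor, then after 2 min pre-application of inhibitor (10 nM, 30 nM or 1 μM) in ND96, followed by increasing glycine. Plateau currents were normalised to each cell's Imax at 300 μM glycine without inhibitor. ANOVA was applied to EC50 and Imax.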

[12] = biological target: T1, Sodium- and chloride-dependent glycine transporter 2 (Homo sapiens); assay: Inhibition of recombinant human GlyT2a expressed in Xenopus laevis oocytes assessed as reduction in channel current at 10 nM by two-electrode voltage clamp electrophysiology; assay type: cell-based; summary of the method: as §4
[13] = biological target: T2, Sodium- and chloride-dependent glycine transporter 1 (Homo sapiens) (UniProt P48067); assay: Inhibition of recombinant human GlyT1b expressed in Xenopus laevis oocytes assessed as reduction in [3H]glycine uptake at 0.1 to 1 uM pretreated for 2 mins followed by [3H]glycine addition and measured after 30 mins by scintillation counting method; assay type: cell-based
T2 sequence (whole entry): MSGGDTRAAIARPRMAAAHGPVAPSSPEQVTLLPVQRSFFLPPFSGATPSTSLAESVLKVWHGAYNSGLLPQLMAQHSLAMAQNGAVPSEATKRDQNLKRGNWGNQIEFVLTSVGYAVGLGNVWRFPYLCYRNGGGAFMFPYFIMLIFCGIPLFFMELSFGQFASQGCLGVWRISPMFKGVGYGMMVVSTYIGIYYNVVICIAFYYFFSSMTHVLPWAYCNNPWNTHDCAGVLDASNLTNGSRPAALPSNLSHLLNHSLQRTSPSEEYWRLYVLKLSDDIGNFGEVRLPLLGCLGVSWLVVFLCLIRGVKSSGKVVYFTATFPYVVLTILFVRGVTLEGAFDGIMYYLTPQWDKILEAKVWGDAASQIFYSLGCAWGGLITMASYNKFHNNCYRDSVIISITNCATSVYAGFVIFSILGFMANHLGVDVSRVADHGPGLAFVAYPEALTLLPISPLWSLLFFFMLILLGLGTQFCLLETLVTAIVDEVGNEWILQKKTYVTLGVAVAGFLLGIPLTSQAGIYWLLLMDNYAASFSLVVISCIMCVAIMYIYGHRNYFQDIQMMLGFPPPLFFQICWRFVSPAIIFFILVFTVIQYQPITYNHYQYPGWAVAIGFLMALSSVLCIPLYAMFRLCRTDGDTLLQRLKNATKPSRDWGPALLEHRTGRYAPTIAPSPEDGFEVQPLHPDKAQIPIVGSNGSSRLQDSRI

[14] = biological target: T3, Sodium- and chloride-dependent glycine transporter 1 (Homo sapiens, UniProt P48067); assay: Inhibition of recombinant human GlyT1b expressed in Xenopus laevis oocytes assessed as reduction in channel current by two-electrode voltage clamp electrophysiology; assay type: cell-based
T3 sequence (P48067 whole entry): T2 sequence (whole entry)

[15] = biological target: T4, Sodium- and chloride-dependent glycine transporter 2 (Homo sapiens, UniProt Q9Y345); assay: Inhibition of recombinant human GlyT2a expressed in Xenopus laevis oocytes assessed as reduction in channel current by two-electrode voltage clamp electrophysiology; assay type: cell-based
T4 sequence (Q9Y345 whole entry): T1 sequence (whole entry)

[16] = biological target: T1, Sodium- and chloride-dependent glycine transporter 2 (Homo sapiens); assay: Inhibition of recombinant human GlyT2a expressed in Xenopus laevis oocytes assessed as reduction in channel current at 1 uM by two-electrode voltage clamp electrophysiology; assay type: cell-based; summary of the method: as §4
[17] = test system: GlyT2 (Homo sapiens); assay: Inhibition of recombinant human GlyT2a expressed in expressed in Xenopus laevis oocytes assessed as reduction in [3H]glycine uptake at 0.1 to 1 uM pretreated for 2 mins followed by [3H]glycine addition and measured after 30 mins by scintillation counting method

| Imax [1] [%] | Activity [6] [%] | metabolised at 1 h, 1 µM [7] [%] | t1/2 [8] [h] | t1/2 [9] [h] | metabolised at 4 h, 1000 ng/ml [10] [%] | Imax [11] [%] | Imax [12] [%] | inhibition [13] | IC50 [14] [nM] | IC50 [15] [nM] | Imax [16] [%] | inhibition [17] | Compound | Activity [2] | Activity [3] | Activity [4] | Activity [5] |
| --- | --- | --- | --- | --- | --- | --- | --- | --- | --- | --- | --- | --- | --- | --- | --- | --- | --- |
| 93 | 35 | – | – | – | – | – | – | – | – | – | – | – | COc1cc(C(=O)NCC2(N(C)C)CCCC2)cc(OC)c1OCc1ccccc1 | Active | Toxic | Toxic | Toxic |
| 86.8 | – | < 15 | 0.9 | 1.43 | < 15 | 62.4 | 82.8 | inactive | > 3000 | 25.5 | 30.2 | Active | CCCCCCCC/C=C\CCCCCCCC(=O)N[C@@H](CCCCN)C(=O)O.Cl | – | – | – | – |
